Bioassay records as filed in PubChem BioAssay.
LMPTP block – LMPTP phosphatase inhibitors, primary screen, biochemical, fluorescence intensity, uHTS; recombinant LMPTP-A, OMFP fluorogenic substrate; inhibition, % at 20 µM; Low molecular weight phosphotyrosine protein phosphatase (Homo sapiens), P24666; hit rate 0.22% among 360,000; AID 651560, 2012;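 active = compounds that cut the enzyme signal by at least half of the control window in the single-dose screen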;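 note: plate controls were DMSO wells with enzyme plus substrate for no effect and substrate without enzyme for full effect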
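Test system: LMPTP-A, protein tyrosine phosphatase of low molecular weight; Input: 0.625 nM enzyme; Incubation: 50 min dark incubation at room temperature; Signal: endpoint fluorescence intensity from OMFP dephosphorylation; Read-out basis: % inhibition versus control wells.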
Rpn11 inh – Rpn11 (PSMD14) deubiquitinase inhibitors, primary screen, biochemical, fluorescence polarization, uHTS | inhibition, % at 20 µM | human 26S proteasome, Ub4-pepOG fluorescence polarization; 20S core pre-blocked with epoxomicin | hit rate 0.59% among 360,000 | 26S proteasome non-ATPase regulatory subunit 14 (Homo sapiens), O00487;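 active = inhibition at 20 µM, scaled to each plate's controls, above about 33%, limit read from the data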
SUMO1-SIM PPI – modulators of SUMO1 protein-protein interactions, primary screen, biochemical, uHTS; SUMO1 binding to a labelled peptide, TR-FRET, 1 h; Small ubiquitin-related modifier 1 (Homo sapiens), P63165; hit rate 0.33% among 360,000; AID 602429, 2012; inhibition, % at 20 µM; in the data active = inhibition above about 37%
DNMT1 block – human DNMT1 methyltransferase inhibitors, primary screen, biochemical, molecular beacon, fluorescence, HinP1I cleavage, uHTS. hit rate 0.83% among 360,000. AID 588458, 2011. inhibition (reported as % activation of signal), % at 10 µM. DNA (cytosine-5)-methyltransferase 1 (Homo sapiens), P26358; in the data active = inhibition above about 50%
Target sequence (P26358 504-1616 limits assumed): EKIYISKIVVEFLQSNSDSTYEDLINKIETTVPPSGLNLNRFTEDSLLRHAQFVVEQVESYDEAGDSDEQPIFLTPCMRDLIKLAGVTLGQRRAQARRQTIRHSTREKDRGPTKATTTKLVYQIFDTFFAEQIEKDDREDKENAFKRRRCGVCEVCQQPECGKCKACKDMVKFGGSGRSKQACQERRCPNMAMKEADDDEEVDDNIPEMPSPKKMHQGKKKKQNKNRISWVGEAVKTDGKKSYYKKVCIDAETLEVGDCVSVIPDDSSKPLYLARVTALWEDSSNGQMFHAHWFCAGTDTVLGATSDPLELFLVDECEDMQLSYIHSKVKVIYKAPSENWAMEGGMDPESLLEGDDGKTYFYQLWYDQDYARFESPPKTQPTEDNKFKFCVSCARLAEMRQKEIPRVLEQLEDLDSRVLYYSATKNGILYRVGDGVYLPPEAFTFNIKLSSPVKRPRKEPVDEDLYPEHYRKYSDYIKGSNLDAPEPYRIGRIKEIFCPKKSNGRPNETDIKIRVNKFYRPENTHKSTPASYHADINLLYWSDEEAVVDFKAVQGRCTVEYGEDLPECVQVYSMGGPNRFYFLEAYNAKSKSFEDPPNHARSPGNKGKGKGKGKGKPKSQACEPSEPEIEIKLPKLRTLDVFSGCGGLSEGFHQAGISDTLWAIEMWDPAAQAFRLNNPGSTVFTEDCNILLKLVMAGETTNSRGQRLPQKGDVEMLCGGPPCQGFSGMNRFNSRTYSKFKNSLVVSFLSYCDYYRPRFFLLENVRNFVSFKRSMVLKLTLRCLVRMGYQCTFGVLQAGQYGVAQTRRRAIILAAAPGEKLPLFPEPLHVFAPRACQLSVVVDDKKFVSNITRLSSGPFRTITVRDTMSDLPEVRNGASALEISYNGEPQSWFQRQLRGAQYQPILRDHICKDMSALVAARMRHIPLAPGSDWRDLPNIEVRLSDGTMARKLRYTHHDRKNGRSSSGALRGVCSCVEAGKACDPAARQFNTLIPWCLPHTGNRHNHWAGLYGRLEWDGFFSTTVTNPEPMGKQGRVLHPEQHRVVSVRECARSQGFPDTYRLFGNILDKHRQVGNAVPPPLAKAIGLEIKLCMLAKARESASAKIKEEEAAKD
STEP inh – STEP phosphatase inhibitors, primary screen, biochemical, fluorescence intensity, uHTS; Tyrosine-protein phosphatase non-receptor type 5 (Homo sapiens), P54829; recombinant STEP, OMFP fluorogenic substrate; inhibition, % at 20 µM; hit rate 0.25% among 360,000; AID 588621, 2011;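 active = inhibition at 20 µM, scaled per plate between control wells, above about 37%, limit read from the data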;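 note: 0% = DMSO with enzyme and substrate and 100% = substrate only without enzyme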
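material = STEP tyrosine phosphatase | reagent = fluorogenic phosphatase substrate OMFP at 25 µM final | doses = single compound dose of 20 µM, 1% DMSO final | schedule = 20 min reaction, room temperature, in the dark | measured by = fluorescence, 480/540 nm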
Scp1 inh – Scp-1 phosphatase inhibitors, primary screen, biochemical, colorimetric, uHTS; hit rate 0.88% among 340,000; AID 493091, 2011; Recombinant Scp1, phosphopeptide, malachite green phosphate absorbance; Carboxy-terminal domain RNA polymerase II polypeptide A small phosphatase 1 (Homo …; inhibition, % at 20 µM;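 active = inhibition above about 50% at 20 µM, limit read from the data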;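 note: plate controls were DMSO wells with enzyme for no effect and wells lacking enzyme for full effect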
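Material: truncated SCP-1 phosphatase (76-261aa) / Buffer or medium: 50 mM Tris acetate pH 5.5, 0.005% Tween-20, 10 mM MgCl2 / Compound dosing: one concentration, 20 µM, with 1.0% DMSO / Incubation: 45 min room-temperature reaction, 5 min colour, 30 min stabiliser / Detection: colorimetric free-phosphate detection, absorbance 630 nm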
DNMT1 interf DR – spectral interference with molecular beacon fluorescence, dose response, artefact control for DNMT1 inhibitor project, biochemical, fluorescent molecular beacon; 200 tested, under 10 active; AID 602382, 2012; spectral interference counter-screen; shares compounds with DNMT1 block; IC50, µM; call rule not given here
DNMT1 confirm – DNMT1 methyltransferase inhibitor retest, confirmation, biochemical, molecular beacon, fluorescence, single concentration | shares compounds with DNMT1 block | DNMT1 molecular beacon HinP1I cleavage | inhibition, % at 10 µM | hit rate 8% among 2,300;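 active = average inhibition of at least 30% in the single-concentration confirmation test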
Beacon interf – beacon fluorescence artifact counter-screen; activation (fluorescence interference), % at 10 µM; DNMT1 molecular beacon spectral interference counterscreen, fluorescence 485/520; shares compounds with DNMT1 block; hit rate 1% among 2,300;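 active = activation of at least 30% at 10 µM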;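 note: DNMT1 catalytic domain with a HinP1I cleavage step and a FAM/dabcyl DNA beacon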
* = called active by the depositor; . = no result shown. Hits are enriched below; roughly 2.3% of the tested compounds scored in any of these assays.

SMILES | LMPTP block | Rpn11 inh | SUMO1-SIM PPI | DNMT1 block | STEP inh | Scp1 inh | DNMT1 confirm | Beacon interf | others
CCc1nc2sc3ccccc3c(=O)c2c(=O)n1Cc1ccco1 | 58* | 18 | 18 | 88* | -5 | 47 | 3 | 5
CN(CC(=O)Nc1cccc(F)c1)C(=O)CN1c2cccc3cccc(c23)S1(=O)=O | 16 | 0 | -7 | 53* | 0 | 43 | 1 | 1
O=C(N/N=C/c1coc2ccccc2c1=O)c1cn(-c2ccccc2)nc1-c1ccc(F)cc1 | 0 | 1 | 6 | 59* | 8 | -7 | 1 | 4
CC(C)(C)NC(=O)Cc1ccc(S(=O)(=O)N2CCCC2)s1 | -2 | 19 | -1 | 72* | 8 | 9 | 3 | -1
NC(=O)C1CCN(C(=O)CC(c2ccccc2)c2ccccc2)CC1 | 0 | 4 | 2 | 1 | 1 | -6 | . | .
CC(=O)OCC(=O)C12OC(C)(C)OC1CC1C3CC=C4CC(O)CCC4(C)C3CCC12C (stereo unspecified) | 0 | 4 | 7 | 16 | 0 | -15 | . | .
O=C1Nc2ccc3c(c2C1=Cc1cc2c(cc1Br)OCO2)OCO3 | 21 | 4 | 1 | 67* | 3 | 15 | 1 | 1
C=C1C(C(=O)Nc2ccccc2)C1C(=O)Nc1ccccc1 (stereo unspecified) | -1 | -1 | 4 | 2 | 0 | 0 | . | .
CON(C)C(=O)CC1(CN(Cc2ccccc2)C(=O)OC(C)(C)C)CCCCC1 | 2 | 2 | 6 | 5 | 3 | -6 | . | .
C=C(C)C1(O)OC(=O)C=C1OC (stereo unspecified) | 0 | 0 | -2 | 53* | -3 | 4 | 5 | 4
CCOC(=O)CCCCC(=O)NC(CO)C(=O)NC (stereo unspecified) | 0 | -2 | 0 | 59* | 0 | -6 | 2 | 5
Cc1c(C)c2ccc(OCC(=O)NCc3ccccn3)cc2oc1=O | -1 | -6 | -5 | 0 | 2 | -6 | . | .
COc1ccc(/C=N/Nc2ncnc3c2[nH]c2ccccc23)c(OC)c1OC | 0 | -9 | -3 | 20 | -1 | 6 | . | .
Fc1cccc(NCCc2c[nH]c3ccccc23)n1 | 1 | 2 | 5 | -4 | -1 | 4 | . | .
COc1ccc(NC(=O)C2Cc3c(-c4cccc(C(N)=O)c4)ccnc3O2)cc1 (stereo unspecified) | -1 | 1 | 3 | 55* | 1 | . | 12 | 6
Cc1ccc(CNC(=O)c2cc3ccccc3oc2=O)cc1 | 1 | 0 | -30 | 1 | 1 | -5 | . | .
O=C(COc1ccc(Cl)cc1Cl)N1CCN(C(=O)c2ccco2)CC1 | -2 | -2 | 1 | 3 | 2 | -8 | . | .
COC(=O)COc1ccc(S(=O)(=O)Nc2ccccc2SC)cc1 | -1 | -5 | -1 | 79* | -1 | -28 | 4 | 8
Cc1ccc(NCC(=O)N/N=C\c2cccc(O)c2)cc1 | 0 | -5 | 1 | 58* | -4 | -3 | 0 | 4
O=C(NC(=O)c1ccccc1)Nc1cccc(S(=O)(=O)N2CCCCC2)c1 | -3 | -6 | 2 | 14 | -5 | -6 | . | .
CCOc1cc2c(C#N)c(N(CC)CC)nc(N)c2c(N)n1 | 20 | 28 | 49* | 85* | 8 | 2 | 6 | 6
CCc1c(Cl)nc(N)nc1Nc1ccccc1Cl | 2 | 0 | 3 | 2 | -2 | 3 | . | .
CN(Cc1ccccc1)C(=O)COC(=O)c1cc([N+](=O)[O-])ccc1N1CCOCC1 | 1 | 0 | -25 | 111* | -2 | -10 | 2 | 2
Cc1ccc(CCNC(=O)c2cc(C)nn2-c2ccccc2)cc1 | 0 | 1 | -1 | 61* | -1 | -7 | 2 | 1
CC1CCC2(CC1)NC(=O)N(NC(=O)C1CCN(C(=O)c3ccc(Cl)cc3)CC1)C2=O (stereo unspecified) | 0 | -2 | 6 | 2 | 0 | -7 | . | .
SMILES | LMPTP block | Rpn11 inh | SUMO1-SIM PPI | DNMT1 block | STEP inh | Scp1 inh | DNMT1 confirm | Beacon interf | others
CCc1ccc(C(=O)COC(=O)c2cc([N+](=O)[O-])ccc2NCCO)cc1 | 1 | 0 | -16 | 90* | 3 | -9 | 5 | 7
CCOC(=O)N1CCC(N2C(=O)c3ccccc3C2Nc2ccc(S(=O)(=O)N(CC)CC)cc2)CC1 (stereo unspecified) | 0 | 7 | -1 | 0 | 2 | 2 | . | .
Cc1ccc(C(=O)N/N=C/c2cc(Br)ccc2O)cn1 | 0 | 11 | -9 | -1 | 18 | -12 | . | .
O=S(=O)(NC1CCCC1)c1ccc(F)cc1F | 1 | -2 | 7 | -4 | 1 | . | . | .
Cc1[nH]c(C)c(S(=O)(=O)N2CCN(c3ccccc3F)CC2)c1C(=O)N1CCCC1 | 1 | -3 | -1 | -2 | -2 | -3 | . | .
O=C(c1cccc(Cl)c1)N1CCN(Cc2ccc3c(c2)OCO3)CC1 | 0 | -2 | 5 | 90* | 0 | -5 | 2 | 2
O=C(c1ccc2c3c(cccc13)CC2)C1CCCN(C(=O)c2cccnc2)C1 (stereo unspecified) | 0 | 4 | -16 | -6 | 1 | -2 | . | .
COc1ccccc1C(=O)NC(=S)Nc1ccccc1N1CCCC1 | 2 | 3 | -2 | -15 | 3 | . | . | .
CCOC(=O)/C(C#N)=C/c1ccc(OCC(=O)Nc2ccc(C)c(C)c2)c(OC)c1 | 2 | -3 | 2 | 54* | 0 | 1 | 2 | -2
O=C(N/N=C/c1sc(N2CCCCC2)nc1-c1cccs1)C1CC1 | 1 | 23 | -16 | -5 | 3 | -1 | . | .
CC(C)(C)CN1CCNC[C@H]1Cc1ccc(O)cc1 | 0 | 2 | 11 | 76* | 2 | 0 | 3 | 4
CCc1ccc(NC(=O)CCc2ccc(CC)o2)cc1 | 2 | -10 | 3 | -1 | 2 | -2 | . | .
